Source: ChEMBL document CHEMBL4513216, “Probing the Open Global Health Chemical Diversity Library for Multistage-Active Starting Points for Next-Generation Antimalarials” (ACS Infect Dis, 2020)

Test: Toxicity liver stage against HepG2, at 10uM
Format: cell-based
Design: test concentration 10 uM, cell line HepG2-A16-CD81EGFP
Details: human, HepG2-A16-CD81EGFP cells; read-out: INHIBITION
How it was run: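 Uninfected HepG2-A16-CD81EGFP cells, 3 × 10^3 per well, 1536-well, plated on prespotted compound at 10 μM final, parasite-free screening media added to match infected plates; puromycin 10 μM positive, DMSO 0.5% negative; run in parallel with 48 h PbLuc assay at 37 °C, 5% CO2; viability by CellTiter-Glo luminescence, normalized to controls.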
For `Cn1cncc1-c1nnc([C@H]2CCN(Cc3ccc(CO)o3)C2)o1`, the cytotoxicity at 10 µM was -4.09%.
Compound `CC1(C)[C@H](Cc2cc(CN3CCCCC3)on2)C[C@@H]1NS(C)(=O)=O` has a cytotoxicity at 10 µM of 1.12%.
`CC1CCN(C[C@H]2CN3CC[C@H]2C[C@@H]3CNC(=O)c2ccco2)CC1` showed a cytotoxicity at 10 µM of -1.55%.
`COC(=O)[C@@H]1CN(C(=O)Nc2ccccc2)CCN1C(C)=O` gave a cytotoxicity at 10 µM of 4.23%.
`CCCOC(=O)c1ccc(-c2ccc(/C=C3\C(=O)NC(=N)N3C)o2)cc1` gave a cytotoxicity at 10 µM of 2.91%.
Compound `O=C1CC(c2cccnc2)c2c(c(C(=O)O)cn2-c2cccc(F)c2)N1` (stereo not given) has a cytotoxicity at 10 µM of -0.585%.
`COc1ccc2c(c1)c(C(=O)Nc1cc(C)n(C)n1)cn2C(C)C` gave a cytotoxicity at 10 µM of -1.33%.
Work on `COC(=O)CNC(=O)c1nc(Cl)sc1C(C)C` yielded a cytotoxicity at 10 µM of 1.34%.
`COc1ccccc1C(=O)Nc1nc2c(s1)CN(S(=O)(=O)C1CC1)CC2` gave a cytotoxicity at 10 µM of -11.7%.
With `O=C(NCCOc1ccccc1)NCC(O)c1cccs1` (stereo not given) the cytotoxicity at 10 µM was -7.83%.
Work on `CCOc1ccc(S(=O)(=O)N(CCOC)Cc2ccoc2)cc1F` yielded a cytotoxicity at 10 µM of 8.31%.
Work on `O=C(C1CCOCC1)N1CCC2(CCNCC2)C1` yielded a cytotoxicity at 10 µM of 3.41%.
Compound `Cn1nc(CN2CCCC2)c2c1CN(C(=O)c1ccc[nH]1)CC2` has a cytotoxicity at 10 µM of 6.86%.
In the case of `CC(=O)c1ccc(NC(=O)N[C@H](C(=O)O)C(C)C)cc1`, the cytotoxicity at 10 µM is reported as -14.8%.
With `COC(=O)c1ccccc1NC(=O)c1nc2ccccc2n(C)c1=O` the cytotoxicity at 10 µM was -9.99%.
`CC(C)(C)C(=O)N1CCC2(COCc3cnc(N4CCOCC4)nc32)C1` (stereo not given) showed a cytotoxicity at 10 µM of -14.2%.
`CC(Oc1ccc2c(c1)OCO2)C(=O)Nc1ccon1` (stereo not given) showed a cytotoxicity at 10 µM of 1.09%.
`O=C(NCCC(O)c1ccccc1)c1ccco1` (stereo not given) showed a cytotoxicity at 10 µM of -0.749%.
`O=C(O)c1ccccc1-c1cnc(CNC(=O)C2CCOCC2)nc1` showed a cytotoxicity at 10 µM of -3.99%.
`Cc1cc(C(F)(F)F)n2nc(C3CCN(S(C)(=O)=O)CC3)cc2n1` showed a cytotoxicity at 10 µM of 0.065%.
Work on `CCN(CC)CCCNCc1cc2cc(C)cc(C)c2[nH]c1=O` yielded a cytotoxicity at 10 µM of 7.63%.
Compound `CCc1n[nH]c(C(=O)NCCn2ccc(C)n2)c1C` has a cytotoxicity at 10 µM of 8.58%.
Work on `CS(=O)(=O)N1CCCC1c1cccc(Nc2nccs2)n1` (stereo not given) yielded a cytotoxicity at 10 µM of -33.4%.
In the case of `Cc1ncc(CNC(=O)Cc2ccsc2)c(C2CCCN2C)n1` (stereo not given), the cytotoxicity at 10 µM is reported as -1.25%.
`CN1CC(c2cc(O)nc(NCc3ccc(Cl)cc3)n2)CC1=O` (stereo not given) showed a cytotoxicity at 10 µM of -9.54%.
Work on `CCCC(NC(=O)c1cc(C2CC2)[nH]n1)c1nnc2ccccn12` (stereo not given) yielded a cytotoxicity at 10 µM of 0.11%.
`Oc1cccc(CNCc2ccc(-n3cncn3)nc2)c1` showed a cytotoxicity at 10 µM of 4.01%.
Work on `COc1ccc(-c2noc(C3=NN(C)C(=O)CC3)n2)cc1OC` yielded a cytotoxicity at 10 µM of -0.51%.
In the case of `CCc1cccc(C)c1NC(=O)NCCCN(CC)S(C)(=O)=O`, the cytotoxicity at 10 µM is reported as 4.87%.
Compound `CC(c1nc(C2CC2)no1)N1CCC(NS(=O)(=O)c2cccs2)CC1` (stereo not given) has a cytotoxicity at 10 µM of 6.4%.
For `CS(=O)(=O)C1(CNCc2cccc(-n3cccn3)c2)CCOCC1`, the cytotoxicity at 10 µM was -141%.
`Cn1cnc(S(=O)(=O)N2CCCc3cc(F)cc(F)c32)c1Cl` gave a cytotoxicity at 10 µM of -0.767%.
With `COC(=O)c1ccc(F)c(S(=O)(=O)Nc2ccc(C(N)=O)cc2)c1` the cytotoxicity at 10 µM was 3.63%.
Compound `O=C(NCc1nncn1C1CC1)c1ccccc1Oc1cccnc1` has a cytotoxicity at 10 µM of -4.97%.
In the case of `CN(C)c1ccc(C(=O)Nc2ccn(CCc3ccncc3)n2)cn1`, the cytotoxicity at 10 µM is reported as -12.7%.
Work on `O=C(Nc1ccc(-n2cncn2)nc1)N(CC1CCOC1)C1CC1` (stereo not given) yielded a cytotoxicity at 10 µM of -9.2%.
Compound `Cc1nnc2n1CCN(C(=O)c1cnc3c(cnn3CC(C)C)c1)C2` has a cytotoxicity at 10 µM of -8.72%.
With `Cc1ccn(-c2ccc(N3CCN(Cc4ccccn4)CC3)nn2)n1` the cytotoxicity at 10 µM was 5.6%.
Work on `CN(C)C(CNC(=O)NCCS(C)(=O)=O)c1ccco1` (stereo not given) yielded a cytotoxicity at 10 µM of 4.41%.
For `CC(C)CC(=O)Nc1c(-c2ccc(F)cc2)ncn1C`, the cytotoxicity at 10 µM was 5.87%.
With `CCSc1ccc(NC(=O)NC(C)c2c(C)nn(C)c2C)cn1` (stereo not given) the cytotoxicity at 10 µM was -2.6%.
Compound `CSCCC(C)NC(=O)N(C)Cc1cc(Cl)cn1C` (stereo not given) has a cytotoxicity at 10 µM of 3.04%.
Compound `O=C(c1cccc2c1OCO2)N1CCC(N2CCCC2)CC1` has a cytotoxicity at 10 µM of -2.35%.
For `CC(NC(=O)N1CCNC(=O)CC1)c1ccc(OC(F)F)cc1` (stereo not given), the cytotoxicity at 10 µM was 11.6%.
For `O=C(c1cnns1)N1CCN(Cc2ccc(F)cc2Cl)CC1`, the cytotoxicity at 10 µM was -127%.
In the case of `Cc1ccc(F)c(C(=O)Nc2c(C(N)=O)n[nH]c2C)c1`, the cytotoxicity at 10 µM is reported as -0.587%.
`CCc1n[nH]c(C2CN(Cc3csc(C4CCCC4)n3)CCO2)n1` (stereo not given) gave a cytotoxicity at 10 µM of -14.6%.
`N#Cc1ccc(OC2CCN(CC(=O)NCC(F)(F)F)CC2)cc1` showed a cytotoxicity at 10 µM of 11.9%.
With `COCCS(=O)(=O)NCC(C)c1cccc(C)c1` (stereo not given) the cytotoxicity at 10 µM was 2.03%.
`CC(C)C(CCO)NC(=O)Nc1cc(F)ccc1-n1cccn1` (stereo not given) gave a cytotoxicity at 10 µM of -4.06%.
For `CN(CC(N)=O)CC(=O)N(C1=CCCCC1)C1CC1`, the cytotoxicity at 10 µM was -3.85%.
Compound `CCC1CCCCN1C(=O)c1ccc2[nH]nnc2c1` (stereo not given) has a cytotoxicity at 10 µM of -10.7%.
`CCOC(C)c1nc(CN2CCC(CNC(C)=O)CC2)cs1` (stereo not given) showed a cytotoxicity at 10 µM of -15%.
In the case of `CN(C)S(=O)(=O)N1CCCC1CC(=O)c1cccs1` (stereo not given), the cytotoxicity at 10 µM is reported as -9.44%.
With `CN(CC(=O)N1CCN(c2ncccn2)CC1)c1ccc(Cl)cn1` the cytotoxicity at 10 µM was -9.65%.
